Experiment [1] in a line: HUVEC growth inhibition – cell-based, human, primary screen (AID 575;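 active means viability at or below 30% in both replicate assays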;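 further: 100% = median of untreated cell wells with 0.1% DMSO on each plate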). Particulars: HUVEC proliferation, CellTiter-Glo luminescence, 72 h; at 10 µM; stronger effect = lower value. An outline of the steps:
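Assay system: primary human umbilical vein endothelial cells / Buffer or medium: endothelial basal medium with 2% FBS plus growth supplements / Compound dosing: one dose, 10 µM final, 0.1% DMSO / Timing: 72 h treatment at 37 °C / Signal: CTG luminescence / Benchmarks: 32 DMSO-only cell-control wells (high), 32 MePR drug-control wells (low) per plate / Plate: collagen-coated 384-well format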

The nature of experiment [2]: H69AR cell proliferation blockers – human, duplicate replicates, primary screen (AID 580;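 active means viability at or under a set limit in both replicates, limit being median viability minus 3 SD, cut at about 48% in these data, passing the limit was not always enough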;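 further: 100% = mean luminescence of untreated wells and 0% = no signal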). As to conditions: H69AR lung tumor cells viability, ATP luminescence, 72 h; at 10 µM; stronger effect = lower value.
The nature of experiment [3]: MRP1 drug-resistance reversers in H69AR cells – cell-based, doxorubicin co-treatment, pilot screen (AID 601;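 active means viability loss from added drug above about 55%, and viability with drug at most 40%, in both replicates, limit read from the data, passing the limit was not always enough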). As to conditions: CellTiter-Glo, 72 h, at 10 µM; for differential viability (reversal): stronger effect = higher value.
The nature of experiment [4]: yeast transport mutant growth inhibition pilot in 384-well plates, post-Golgi transport modulator project (AID 636). As to conditions: absorbance 615 nm, about 18 h, stronger effect = higher value.
Experiment [5] is described as follows: growth suppression of yeast trafficking mutant, preliminary HTS, modulators of trafficking downstream of Golgi apparatus project, 1536-format plate, OD 615 nm (AID 637; in the data active means inhibition above about 30%). Particulars: yeast transport mutant growth, absorbance 615 nm, 18 h; stronger effect = higher value.
[6] abbreviates: H69AR cells + 2 uM doxorubicin, measured here: viability with 2 uM doxorubicin, stronger effect = lower value.
[7] abbreviates: H69AR cells, compound alone cytotoxicity.

Activity calls are given as the source filed them. Unless noted, no stated cut-off is given here; in the data, active means inhibition above about 31%; inactive means the rest.

Regarding `Cc1nc(SCC(=O)NCc2ccco2)c2c(C)c(C)sc2n1`, the viability (as a rule, a read-out of living cells in per cent, often relative to untreated cells) in experiment [1] is 81.7% (inactive); in experiment [2], 86.6% (inactive); in experiment [3] (setting [6]), 71.4%; in experiment [3] (setting [7]) it was 86.6%. Besides, the differential viability (reversal) in experiment [3] (H69AR cells + 2 uM doxorubicin) is 15.1% (inactive). In addition, the inhibition (commonly the relative decrease from the control value, in per cent) in experiment [4] is -2.86% (inactive); in experiment [5], -0.79% (inactive).
`O=C(NC12CC3CC(CC(C3)C1)C2)N1CCN(C(=O)C2CCCO2)CC1` (centres undefined): the viability in experiment [1] is 111% (inactive); in experiment [2], 95.6% (inactive); in experiment [3] (setting [6]), 84.4%; in experiment [3] (setting [7]) it was 95.6%. In addition, the differential viability (reversal) in experiment [3] (H69AR cells + 2 uM doxorubicin) was 11.2% (inactive). In addition, the inhibition is -7.07% (inactive) in experiment [4] and 5.24% (inactive) in experiment [5].
Take `COC(=O)c1[nH]c2ccc(C)cc2c1NC(=O)CN1CCCc2ccccc21`: the viability in experiment [1] was 48.2% (inactive); in experiment [2], 67.6% (inactive); in experiment [3] (setting [6]), 83.2%; in experiment [3] (setting [7]) it was 67.6%. The differential viability (reversal) in experiment [3] (H69AR cells + 2 uM doxorubicin) is -15.6% (inactive). In addition, the inhibition was -5.73% (inactive) in experiment [4] and 0.79% (inactive) in experiment [5].
As to `COc1ccc(/C(O)=C2/C(=O)C(=O)N(Cc3cccnc3)C2c2ccncc2)cc1F` (centres undefined), the viability was 111% (inactive) in experiment [1], 97.4% (inactive) in experiment [2], 94.3% in experiment [3] (setting [6]) and 97.4% in experiment [3] (setting [7]). For the same compound, the differential viability (reversal) in experiment [3] (H69AR cells + 2 uM doxorubicin) is 3.08% (inactive). Moreover, the values for the inhibition in experiment [4] and in experiment [5] were -6.62% (inactive) and 0.16% (inactive), respectively.
Consider `Cc1cccc2cc(C#N)c(SCCN3CCCCC3)nc12`, for which the viability in experiment [1] was 61.8% (inactive); in experiment [2] it was 68.2% (inactive); in experiment [3] (setting [6]) it was 78.2%; in experiment [3] (setting [7]), 68.2%. Further, the differential viability (reversal) in experiment [3] (H69AR cells + 2 uM doxorubicin) was -10% (inactive). Further, the inhibition in experiment [4] is 1.35% (inactive); in experiment [5] it was -0.18% (inactive).
Turning to `O=C(c1ccc(S(=O)(=O)N2CCOCC2)cc1)N1CCc2ccccc2C1`, the viability in experiment [1] is 98.1% (inactive); in experiment [2] it was 91.1% (inactive); in experiment [3] (setting [6]), 88.2%; in experiment [3] (setting [7]), 91.1%. In addition, in experiment [3] (H69AR cells + 2 uM doxorubicin), the differential viability (reversal) is 2.92% (inactive). Also, the figures for the inhibition in experiment [4] and in experiment [5] were -2.37% (inactive) and 9.37% (inactive), respectively.
For `O=C1NC(c2ccccc2)(C(F)(F)F)SC2=NCCCN12` (centres undefined), the viability in experiment [1] was 102% (inactive); in experiment [2], 97.2% (inactive); in experiment [3] (setting [6]), 89.6%; in experiment [3] (setting [7]), 97.2%. In addition, in experiment [3] (H69AR cells + 2 uM doxorubicin), the differential viability (reversal) is 7.68% (inactive). In addition, the figures for the inhibition in experiment [4] and in experiment [5] were 3.82% (inactive) and -6.98% (inactive), respectively.
Regarding `COc1ccccc1-n1cnnc1SCC(=O)c1ccc[nH]1`, the viability was 106% (inactive) in experiment [1], 108% (inactive) in experiment [2], 98.1% in experiment [3] (setting [6]) and 108% in experiment [3] (setting [7]). For the same compound, in experiment [3] (H69AR cells + 2 uM doxorubicin), the differential viability (reversal) is 9.87% (inactive). In addition, the values for the inhibition in experiment [4] and in experiment [5] were -2.21% (inactive) and 2.54% (inactive), respectively.
Turning to `Cn1c(=O)[nH]c(=O)c2c1nc(N1CCNCC1)n2Cc1cccc2ccccc12`, the viability in experiment [1] is 85.5% (inactive); in experiment [2], 88.8% (inactive); in experiment [3] (setting [6]) it was 86.4%; in experiment [3] (setting [7]), 88.8%. Further, the differential viability (reversal) in experiment [3] (H69AR cells + 2 uM doxorubicin) is 2.38% (inactive). Moreover, the inhibition is -1.56% (inactive) in experiment [4] and 4.76% (inactive) in experiment [5].
As to `CCCCC(CC)Cn1c2nc3ccccc3nc2c2c(=N)oc(C)nc21` (centres undefined), the viability was 3.36% (active) in experiment [1], 1.91% (active) in experiment [2], 2.24% in experiment [3] (setting [6]) and 1.91% in experiment [3] (setting [7]). Further, the differential viability (reversal) in experiment [3] (H69AR cells + 2 uM doxorubicin) was -0.33% (inactive). Moreover, the figures for the inhibition in experiment [4] and in experiment [5] were -2.63% (inactive) and 1.59% (inactive), respectively.
For the compound `COC(=O)Cn1cc(C(=O)c2cccs2)c2ccccc21`, the viability in experiment [1] is 103% (inactive); in experiment [2], 96.4% (inactive); in experiment [3] (setting [6]), 86.9%; in experiment [3] (setting [7]), 96.4%. Moreover, in experiment [3] (H69AR cells + 2 uM doxorubicin), the differential viability (reversal) was 9.54% (inactive). The inhibition in experiment [4] was -2.34% (inactive); in experiment [5] it was 1.43% (inactive).
Consider `Cc1ccnc(NS(=O)(=O)c2ccc(N=CC3=C(O)CC(C)(C)CC3=O)cc2)n1`, for which the viability is 102% (inactive) in experiment [1], 97.1% (inactive) in experiment [2], 97.5% in experiment [3] (setting [6]) and 97.1% in experiment [3] (setting [7]). Further, the differential viability (reversal) in experiment [3] (H69AR cells + 2 uM doxorubicin) is -0.37% (inactive). For the same compound, the values for the inhibition in experiment [4] and in experiment [5] were 0.92% (inactive) and -5.4% (inactive), respectively.
`OCCn1c(CSc2nnc(-c3ccco3)n2-c2ccccc2)nc2ccc(Cl)cc21`: the viability was 68.7% (inactive) in experiment [1], 84.9% (inactive) in experiment [2], 81.7% in experiment [3] (setting [6]) and 84.9% in experiment [3] (setting [7]). The differential viability (reversal) in experiment [3] (H69AR cells + 2 uM doxorubicin) was 3.29% (inactive). Further, the inhibition was -5.45% (inactive) in experiment [4] and -3.97% (inactive) in experiment [5].
Turning to `CNCCC(Oc1ccc(C(F)(F)F)cc1)c1ccccc1` (centres undefined), the viability in experiment [1] was 54.1% (inactive); in experiment [2], 58.5% (inactive); in experiment [3] (setting [6]) it was 65.2%; in experiment [3] (setting [7]), 58.5%. Moreover, the differential viability (reversal) in experiment [3] (H69AR cells + 2 uM doxorubicin) is -6.63% (inactive). The inhibition in experiment [4] is 2.47% (inactive); in experiment [5], -3% (inactive).
As to `COc1cc(C2C3=C(CC(C)(C)CC3=O)Nc3c2c(=O)[nH]c(=O)n3Cc2ccccc2)ccc1O` (centres undefined), the viability is 83.3% (inactive) in experiment [1], 93.7% (inactive) in experiment [2], 89.5% in experiment [3] (setting [6]) and 93.7% in experiment [3] (setting [7]). Besides, the differential viability (reversal) in experiment [3] (H69AR cells + 2 uM doxorubicin) is 4.23% (inactive). Besides, the values for the inhibition in experiment [4] and in experiment [5] were 0.26% (inactive) and 3.33% (inactive), respectively.
As to `O=C(Nc1cc(C(F)(F)F)ccc1Cl)c1cc(C2CC2)on1`, the viability in experiment [1] is 96.4% (inactive); in experiment [2], 91% (inactive); in experiment [3] (setting [6]) it was 87.4%; in experiment [3] (setting [7]), 91%. Besides, the differential viability (reversal) in experiment [3] (H69AR cells + 2 uM doxorubicin) is 3.55% (inactive). Moreover, the inhibition in experiment [4] is -3.82% (inactive); in experiment [5], 0.63% (inactive).
In the case of `CCSC1=C(C#N)C(c2cccc(OC)c2)CC(=O)N1` (centres undefined), the viability was 85.5% (inactive) in experiment [1], 101% (inactive) in experiment [2], 92.6% in experiment [3] (setting [6]) and 101% in experiment [3] (setting [7]). The differential viability (reversal) in experiment [3] (H69AR cells + 2 uM doxorubicin) was 8.71% (inactive). The inhibition in experiment [4] is 0.53% (inactive); in experiment [5], -1.9% (inactive).
Consider `O=S1(=O)C=C(Sc2nc3ccccc3s2)c2ccccc21`, for which the viability in experiment [1] is 9.16% (active); in experiment [2], 1.38% (active); in experiment [3] (setting [6]), 0.99%; in experiment [3] (setting [7]), 1.38%. Besides, in experiment [3] (H69AR cells + 2 uM doxorubicin), the differential viability (reversal) was 0.39% (inactive). Also, the values for the inhibition in experiment [4] and in experiment [5] were 37.3% (active) and 55.6% (active), respectively.
`O=C(NCC1CCCO1)c1cccc(N2CCCC2=O)c1` (centres undefined): the viability in experiment [1] is 90% (inactive); in experiment [2], 90.2% (inactive); in experiment [3] (setting [6]) it was 91%; in experiment [3] (setting [7]) it was 90.2%. Also, the differential viability (reversal) in experiment [3] (H69AR cells + 2 uM doxorubicin) was -0.795% (inactive). The results for the inhibition in experiment [4] and in experiment [5] were -5.47% (inactive) and 1.9% (inactive), respectively.
For `c1ccc2c(c1)c1c3n2CCNC3CCC1` (centres undefined), the viability in experiment [1] is 91.1% (inactive); in experiment [2], 91.4% (inactive); in experiment [3] (setting [6]) it was 86.7%; in experiment [3] (setting [7]), 91.4%. Also, the differential viability (reversal) in experiment [3] (H69AR cells + 2 uM doxorubicin) is 4.74% (inactive). The inhibition in experiment [4] was -4.13% (inactive); in experiment [5] it was 0% (inactive).
For `Cc1cccc(NC(=O)CN(C)S(=O)(=O)c2ccccc2)n1`, the viability in experiment [1] was 107% (inactive); in experiment [2] it was 95.2% (inactive); in experiment [3] (setting [6]), 85.4%; in experiment [3] (setting [7]), 95.2%. For the same compound, the differential viability (reversal) in experiment [3] (H69AR cells + 2 uM doxorubicin) was 9.79% (inactive). In addition, the inhibition in experiment [4] is -6.18% (inactive); in experiment [5], 2.54% (inactive).
Take `CCc1ccc2[nH]c(=O)c(C(c3nnnn3CC3CCCO3)N3CCCc4ccccc43)cc2c1` (centres undefined): the viability was 88.5% (inactive) in experiment [1], 91.8% (inactive) in experiment [2], 98.2% in experiment [3] (setting [6]) and 91.8% in experiment [3] (setting [7]). For the same compound, the differential viability (reversal) in experiment [3] (H69AR cells + 2 uM doxorubicin) is -6.4% (inactive). The inhibition was -7.2% (inactive) in experiment [4] and -1.9% (inactive) in experiment [5].
